Measured values from ChEMBL document CHEMBL5030531, “Synthetic Glycolipids as Molecular Vaccine Adjuvants: Mechanism of Action in Human Cells and In Vivo Activity” (J Med Chem, 2021).
Values belong to the compound of their own block, whether it stands above or below them. Activity calls are given as the source filed them. The rule behind the calls is not given here.

How the values were obtained:
[1] = target: Toll-like receptor 4 (Homo sapiens) (UniProt O00206); assay: Antagonist activity at human TLR4 in LPS-stimulated HEK-Blue hTLR4 cells assessed as inhibition of LPS-induced SEAP production at 0.1 to 25 uM incubated for 18 hrs by QUANTI-blue assay; details: dose 0.1-25 µM
HEK-Blue hTLR4 [2] = assay: Activation of AP-1 in LPS-stimulated HEK-Blue hTLR4 cells assessed as increase in release of SEAP reporter protein level at 0.1 to 25 uM incubated for 18 hrs by QUANTI-blue assay; format: cell-based; details: Homo sapiens, dose 0.1-25 µM
How it was run: (§1)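 HEK-Blue hTLR4 cells (HEK293 with CD14, TLR4, MD-2 and NF-κB/AP-1-driven SEAP) in DMEM/10% FBS, seeded overnight (37 °C, 5% CO2), washed, then exposed to compound 0.1–25 μM in fresh medium for 18 h. SEAP in supernatant read with QUANTI-Blue substrate (0.5–4 h, RT) at OD 630 nm. Normalized to 100 ng/mL S. minnesota smooth LPS; mean percentage of three independent experiments.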

[3] = target: T1, Nuclear factor NF-kappa-B complex (Homo sapiens) (UniProt Q00653+P19838+Q04206); assay: Activation of NF-kappaB in LPS-stimulated HEK-Blue hTLR4 cells assessed as increase in release of SEAP reporter protein level at 0.1 to 25 uM incubated for 18 hrs by QUANTI-blue assay; format: cell-based; details: dose 0.1-25 µM
How it was run: as §1

[4] = target: NACHT, LRR and PYD domains-containing protein 3 (Homo sapiens) (UniProt Q96P20); assay: Activation of NLRP3 inflammasome in human THP-1 derived macrophages assessed as increase in IL-1beta maturation and release at 20 uM measured after 6 hrs by ELISA; format: tissue-based; details: Macrophage, filed as activator
How it was run: (§2)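 After 6 h of compound at 20 μM, differentiated THP-1 macrophage lysates were immunoblotted for pro-caspase-1 and pro-IL-1β. Methanol/chloroform-precipitated supernatants were probed for cleaved caspase-1 and cleaved IL-1β (Asp116), with chemiluminescent detection. Released IL-1β was also measured by ELISA.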

[5] = Toxicity in C57BL/6 […] assessed as effect on body weight at 10 ug measured daily for 7 days; details: mouse, in vivo, 168 h; dose 10 µg, time 7 day
How it was run: (§3)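 Six-week-old female C57BL/6 mice were injected subcutaneously in the flank with 10 μg adjuvant in 50 μL PBS. Mice were monitored and weighed daily for 7 days, with injection-site response and alertness noted. Group size is n = 3 per treatment in the methods and n = 4 in the figure legend.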

[6] = target: Myeloid differentiation primary response protein MyD88 (Homo sapiens) (UniProt Q99836); assay: Activation of MyD88 dependent pathway in human THP-1 derived macrophages assessed as increase in NF-kappaB p65 phosphorylation at 10 uM measured after 1 hr by immunoblotting analysis; format: tissue-based; details: Macrophage, filed as activator
How it was run: (§4)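 PMA-differentiated THP-1 macrophages treated with compound at 10 μM (S-LPS 100 ng/mL, MPLA 1 μg/mL as references) and harvested at set times. RIPA lysates with protease/phosphatase inhibitors separated by SDS-PAGE, transferred to PVDF and probed for phospho-p65 (Ser536) and phospho-p38 (Thr180/Tyr182) with β-actin as loading control. Detection by chemiluminescence, densitometry; representative of at least two experiments.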

Macrophage [7] = assay: Activation of TRIF dependent pathway in human THP-1 derived macrophages assessed as increase in IRF3 phosphorylation at 10 uM measured up to 3 hrs by immunoblotting analysis; format: tissue-based; details: filed as activator, time hrs <=3
How it was run: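 Differentiated THP-1 macrophages exposed to compound at 10 μM, alongside S-LPS and R-LPS (100 ng/mL each) and MPLA (1 μg/mL), and collected over a time course. Lysates were immunoblotted for phospho-IRF3 (Ser386) with β-actin as loading control and detected by chemiluminescence.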

[8] = target: Myeloid differentiation primary response protein MyD88 (Homo sapiens) (UniProt Q99836); assay: Activation of MyD88 dependent pathway in human THP-1 derived macrophages assessed as increase in TNF alpha secretion at 10 to 25 uM measured after 18 hrs by ELISA; details: Macrophage, filed as activator, dose 10-25 µM
How it was run: (§5)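 THP-1 cells differentiated with PMA 25 ng/mL for 72 h, then rested 24 h in fresh medium before stimulation with compound (range 0.1–1 to 10–25 μM) in RPMI/10% FBS for 18 h. S-LPS and MPLA used as references. TNFα, IL-1β, IL-6 in supernatants quantified by sandwich ELISA at 450 nm (570 nm correction).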

Macrophage [9] = assay: Induction of IL-1beta production in human THP-1 derived macrophages assessed as accumulation of IL-1beta precursor in cell lysates at 20 uM measured up to 18 hrs by ELISA; format: functional, subcellular; details: time hrs <=18
How it was run: (§6)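 Differentiated THP-1 macrophages treated with compound at 20 μM (S-LPS, R-LPS 100 ng/mL; MPLA 1 μg/mL) for 3, 6 and 18 h. IL-1β measured by ELISA in both cell lysates and supernatants; n = 3, one-way ANOVA versus untreated.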

Macrophage [10] = assay: Activation of TRIF dependent pathway in human THP-1 derived macrophages assessed as STAT1 phosphorylation at 10 uM pretreated with anti-IFNAR2 antibody for 1 hr followed by compound addition and measured after 3 hrs by immunoblotting analysis; details: filed as activator
[11] = target: T2, Toll-like receptor 4/MD-2 (Homo sapiens) (UniProt O00206+Q9Y6Y9); assay: Binding affinity to NTA sensor chip immobilized recombinant human TLR4/MD2 assessed as association rate constant by surface plasmon resonance analysis; format: protein-complex assay; details: filed as agonist
How it was run: (§7)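 Recombinant human TLR4/MD2 complex (20 μg/mL in 10 mM sodium acetate pH 4.0) amine-coupled to NTA chip after NiCl2 and EDC/NHS activation, ethanolamine-blocked. Analytes sonicated 15 min and diluted in PBS-P+ with 5% DMSO, injected over the series 4.34–69.50 μM or 5.34–85.50 μM. Regeneration 50 mM NaOH. Kinetics fitted to 1:1 model after solvent correction.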

Macrophage [12] = assay: Activation of TRIF dependent pathway in human THP-1 derived macrophages assessed as increase in IFNbeta mRNA expression by measuring fold increase measured 2 hrs post treatment by real-time PCR relative to control; details: filed as activator
HEK-Blue hTLR4 [13] = assay: Activation of AP-1 in LPS-stimulated HEK-Blue hTLR4 cells assessed as increase in release of SEAP reporter protein level incubated for 18 hrs by QUANTI-blue assay; format: cell-based; details: Homo sapiens, filed as activator
How it was run: as §1

[14] = target: T2, Toll-like receptor 4/MD-2 (Homo sapiens); assay: Binding affinity to NTA sensor chip immobilized recombinant human TLR4/MD2 assessed as maximum response by surface plasmon resonance analysis; format: protein-complex assay; details: filed as agonist
How it was run: as §7

[15] = target: Myeloid differentiation primary response protein MyD88 (Homo sapiens) (UniProt Q99836); assay: Activation of MyD88 dependent pathway in human THP-1 derived macrophages assessed as increase in IL-1 beta secretion at 10 to 25 uM measured after 18 hrs by ELISA; details: Macrophage, filed as activator, dose 10-25 µM
How it was run: as §5

Mus musculus [16] = assay: Immuno-adjuvant activity in C57BL/6 mouse assessed as increase in levels of anti-ova total IgG in sera at 10 ug administered subcutaneously on day 1 and as booster dose on day 22 in presence of ovalbumin and […] by ELISA; format: functional, organism-based; details: dose 10.0 µg
How it was run: (§8)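 Female C57BL/6 mice (n = 8) given 50 μL s.c. in the flank of 500 μg endotoxin-depleted OVA mixed with 10 μg adjuvant in PBS. Booster on opposite flank day 22; OVA-only control group. Tail-vein sera taken days 21 and 41, serially diluted 1:100–1:12 800 and assayed by ELISA on OVA-coated plates (4 μg/mL). Detection with HRP anti-mouse IgG, TMB, A450.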

[17] = Toxicity in C57BL/6 […] assessed as state of alertness at 10 ug observed daily for 7 days; details: mouse, in vivo, 168 h; dose 10 µg, time 7 day
How it was run: as §3

[18] = target: Toll-like receptor 4 (Homo sapiens) (UniProt O00206); assay: Activation of human TLR4 in IL-1beta stimulated HEK-Blue Null cells assessed as NF-kappaB activation at 0.1 to 25 uM incubated for 18 hrs by QUANTI- blue assay; format: tissue-based; details: dose 0.1-25 µM
How it was run: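 HEK-Blue Null cells, which carry the SEAP reporter but lack LPS receptors, were given compound (0.1–25 μM) for 18 h. SEAP was read by QUANTI-Blue at OD 630 nm and normalized to 100 ng/mL human IL-1β as positive control. Results are the mean percentage of three independent experiments.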

Macrophage [19] = assay: Inhibition of IL-1beta release in human THP-1 derived macrophages pretreated with NLRP3 inhibitor MCC950 for 1 hr followed by compound addition and measured after 6 hrs by ELISA and immunoblotting analysis; format: functional, tissue-based
How it was run: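 Differentiated THP-1 macrophages preincubated 1 h with MCC950 at 0.01, 0.1, 1 and 10 μM. Cells were then stimulated 6 h with compound at 20 μM or with S-LPS at 100 ng/mL. Secreted IL-1β measured by ELISA and by immunoblot of supernatants.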

[20] = target: T2, Toll-like receptor 4/MD-2 (Homo sapiens); assay: Binding affinity to NTA sensor chip immobilized recombinant human TLR4/MD2 assessed as dissociation rate kinetics by surface plasmon resonance analysis; format: protein-complex assay; details: filed as agonist
How it was run: as §7

Macrophage [21] = assay: Activation of TRIF dependent pathway in human THP-1 derived macrophages assessed as increase in RSAD2 expression measured after 6 hrs; format: tissue-based; details: filed as activator
How it was run: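 RSAD2 mRNA in differentiated THP-1 macrophages after compound at 10 μM, measured by RT-qPCR (annealing 60 °C) with β-actin housekeeping gene. Expressed as ΔΔCt fold change versus untreated cells; n = 3, Wilcoxon test.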

Mus musculus [22] = assay: Immuno-adjuvant activity in C57BL/6 mouse assessed as increase in levels of anti-ova total IgG in sera at 10 ug administered subcutaneously in presence of ovalbumin and measured 21 days post immunization by ELISA; format: functional, organism-based; details: dose 10.0 µg, time 21.0 day
How it was run: as §8

[23] = target: Myeloid differentiation primary response protein MyD88 (Homo sapiens) (UniProt Q99836); assay: Activation of MyD88 dependent pathway in human THP-1 derived macrophages assessed as increase in MAPK p38 phosphorylation at 10 uM measured after 1 hr by immunoblotting analysis; format: tissue-based; details: Macrophage, filed as activator
How it was run: as §4

[24] = target: Toll-like receptor 2 (Homo sapiens) (UniProt O60603); assay: Agonist activity human TLR2 in PAM2CSK4 stimulated HEK-Blue hTLR2 cells at 0.1 to 25 uM incubated for 18 hrs by QUANTI-blue assay; format: cell-based; details: dose 0.1-25 µM
How it was run: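 HEK-Blue hTLR2 cells exposed 18 h to compound (0.1–25 μM); SEAP in supernatant by QUANTI-Blue at OD 630 nm. Values normalized to PAM2CSK4 (10 ng/mL, 18 h) and expressed as mean percentage of three independent experiments.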

Macrophage [25] = assay: Activation of TRIF dependent pathway in human THP-1 derived macrophages assessed as increase in IFNbeta mRNA expression measured 2 hrs post treatment by real-time PCR; details: filed as activator
[26] = target: Myeloid differentiation primary response protein MyD88 (Homo sapiens) (UniProt Q99836); assay: Activation of MyD88 dependent pathway in human THP-1 derived macrophages assessed as increase in IL-6 secretion at 10 to 25 uM measured after 18 hrs by ELISA; details: Macrophage, filed as activator, dose 10-25 µM
How it was run: as §5

[27] = target: T1, Nuclear factor NF-kappa-B complex (Homo sapiens); assay: Activation of NF-kappaB in LPS-stimulated HEK-Blue hTLR4 cells assessed as increase in release of SEAP reporter protein level incubated for 18 hrs by QUANTI-blue assay; format: cell-based; details: filed as activator
How it was run: as §1

[28] = Toxicity in C57BL/6 […] assessed as local response at injection site at 10 ug observed daily for 7 days; details: mouse, in vivo, 168 h; dose 10 µg, time 7 day
How it was run: as §3

[29] = target: NACHT, LRR and PYD domains-containing protein 3 (Homo sapiens) (UniProt Q96P20); assay: Activation of NLRP3 inflammasome in human THP-1 derived macrophages assessed as increase in caspase-1 cleavage at 20 uM by immunoblotting analysis; format: tissue-based; details: Macrophage, filed as activator
How it was run: as §2

Macrophage [30] = assay: Induction of IL-1beta production in human THP-1 derived macrophages assessed as secretion of IL-1beta mature form in supernatant at 20 uM measured up to 18 hrs by ELISA; format: functional, tissue-based; details: time hrs <=18
How it was run: as §6

Sequence of Myeloid differentiation primary response protein MyD88 (Homo sapiens) (Q99836 whole entry): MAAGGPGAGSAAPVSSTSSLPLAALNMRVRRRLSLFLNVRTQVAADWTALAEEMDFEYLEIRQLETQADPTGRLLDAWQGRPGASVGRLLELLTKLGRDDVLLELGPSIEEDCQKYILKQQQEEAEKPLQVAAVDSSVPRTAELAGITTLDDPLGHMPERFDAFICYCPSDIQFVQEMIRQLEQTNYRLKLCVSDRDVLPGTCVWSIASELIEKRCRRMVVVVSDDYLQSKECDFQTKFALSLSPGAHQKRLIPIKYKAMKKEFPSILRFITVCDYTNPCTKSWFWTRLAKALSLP
Sequence of Toll-like receptor 4 (Homo sapiens) (O00206 whole entry): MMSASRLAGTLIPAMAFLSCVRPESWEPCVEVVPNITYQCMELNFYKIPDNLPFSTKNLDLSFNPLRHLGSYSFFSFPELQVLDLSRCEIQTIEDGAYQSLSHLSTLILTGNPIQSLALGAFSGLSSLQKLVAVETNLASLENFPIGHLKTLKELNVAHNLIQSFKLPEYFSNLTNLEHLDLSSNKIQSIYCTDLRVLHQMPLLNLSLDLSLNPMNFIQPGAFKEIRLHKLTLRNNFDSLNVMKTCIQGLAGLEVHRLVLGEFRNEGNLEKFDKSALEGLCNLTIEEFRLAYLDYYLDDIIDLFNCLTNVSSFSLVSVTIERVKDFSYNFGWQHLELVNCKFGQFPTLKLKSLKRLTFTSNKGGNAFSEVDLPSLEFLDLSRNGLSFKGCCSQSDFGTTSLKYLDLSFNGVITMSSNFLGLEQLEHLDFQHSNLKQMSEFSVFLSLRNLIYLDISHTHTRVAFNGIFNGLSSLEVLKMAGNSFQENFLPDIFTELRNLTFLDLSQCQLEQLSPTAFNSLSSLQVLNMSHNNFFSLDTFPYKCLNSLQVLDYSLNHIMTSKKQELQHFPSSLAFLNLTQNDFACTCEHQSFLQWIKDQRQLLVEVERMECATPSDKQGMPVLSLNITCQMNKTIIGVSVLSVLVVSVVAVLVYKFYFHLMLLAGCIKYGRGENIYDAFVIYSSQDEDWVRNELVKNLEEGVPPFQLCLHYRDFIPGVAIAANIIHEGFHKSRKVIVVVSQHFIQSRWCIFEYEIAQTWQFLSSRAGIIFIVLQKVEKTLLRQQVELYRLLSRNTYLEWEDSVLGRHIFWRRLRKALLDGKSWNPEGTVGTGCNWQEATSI
T1 sequence (P19838 whole entry, looked up): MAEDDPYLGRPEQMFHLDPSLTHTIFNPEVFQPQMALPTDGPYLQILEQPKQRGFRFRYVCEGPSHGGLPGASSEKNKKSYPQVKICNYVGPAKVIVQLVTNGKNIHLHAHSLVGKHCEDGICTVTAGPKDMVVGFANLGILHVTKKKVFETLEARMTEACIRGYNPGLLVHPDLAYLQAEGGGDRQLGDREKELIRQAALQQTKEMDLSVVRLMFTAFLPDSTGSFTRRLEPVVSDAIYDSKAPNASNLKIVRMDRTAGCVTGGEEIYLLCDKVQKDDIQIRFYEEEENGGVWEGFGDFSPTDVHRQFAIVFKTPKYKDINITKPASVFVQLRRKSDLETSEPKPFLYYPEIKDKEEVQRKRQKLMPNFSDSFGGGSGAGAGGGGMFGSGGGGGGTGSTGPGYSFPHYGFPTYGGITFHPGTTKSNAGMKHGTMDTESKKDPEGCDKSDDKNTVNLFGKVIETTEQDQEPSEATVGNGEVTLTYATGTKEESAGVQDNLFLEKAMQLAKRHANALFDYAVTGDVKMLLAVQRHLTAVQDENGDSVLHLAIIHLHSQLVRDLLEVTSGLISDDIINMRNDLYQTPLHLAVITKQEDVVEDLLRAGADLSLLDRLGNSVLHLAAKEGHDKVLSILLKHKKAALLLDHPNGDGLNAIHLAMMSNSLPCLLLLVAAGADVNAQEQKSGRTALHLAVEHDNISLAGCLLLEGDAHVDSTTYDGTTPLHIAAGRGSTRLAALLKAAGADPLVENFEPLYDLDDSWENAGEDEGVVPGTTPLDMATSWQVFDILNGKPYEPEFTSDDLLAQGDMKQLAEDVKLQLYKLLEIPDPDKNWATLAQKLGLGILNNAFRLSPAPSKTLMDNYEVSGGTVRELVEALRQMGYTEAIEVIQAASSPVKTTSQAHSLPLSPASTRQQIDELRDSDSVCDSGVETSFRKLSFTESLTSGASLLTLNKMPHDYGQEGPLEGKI
T1 sequence (Q00653 whole entry, looked up): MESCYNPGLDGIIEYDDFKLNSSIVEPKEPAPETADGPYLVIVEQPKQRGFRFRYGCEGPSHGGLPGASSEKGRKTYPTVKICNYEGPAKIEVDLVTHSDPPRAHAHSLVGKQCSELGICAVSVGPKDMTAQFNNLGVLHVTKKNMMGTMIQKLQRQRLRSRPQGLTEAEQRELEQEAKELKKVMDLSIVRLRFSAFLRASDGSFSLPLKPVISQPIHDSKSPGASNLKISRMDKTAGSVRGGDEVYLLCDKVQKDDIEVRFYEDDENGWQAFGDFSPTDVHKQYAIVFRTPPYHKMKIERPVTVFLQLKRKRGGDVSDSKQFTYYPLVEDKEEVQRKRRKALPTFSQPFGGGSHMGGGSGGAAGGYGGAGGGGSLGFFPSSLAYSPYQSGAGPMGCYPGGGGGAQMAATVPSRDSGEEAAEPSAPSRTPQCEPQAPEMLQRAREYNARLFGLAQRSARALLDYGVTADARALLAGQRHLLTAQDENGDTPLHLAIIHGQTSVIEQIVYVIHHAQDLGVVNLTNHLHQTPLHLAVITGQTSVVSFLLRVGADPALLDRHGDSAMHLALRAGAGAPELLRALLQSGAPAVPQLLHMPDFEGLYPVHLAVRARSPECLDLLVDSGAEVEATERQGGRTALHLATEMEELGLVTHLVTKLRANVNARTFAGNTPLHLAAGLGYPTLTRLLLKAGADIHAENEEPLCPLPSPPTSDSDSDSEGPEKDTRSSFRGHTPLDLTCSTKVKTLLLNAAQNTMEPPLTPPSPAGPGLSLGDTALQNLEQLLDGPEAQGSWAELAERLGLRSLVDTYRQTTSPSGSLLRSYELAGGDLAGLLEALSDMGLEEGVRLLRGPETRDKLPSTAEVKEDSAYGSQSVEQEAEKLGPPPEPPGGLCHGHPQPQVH
T1 sequence (Q04206 whole entry, looked up): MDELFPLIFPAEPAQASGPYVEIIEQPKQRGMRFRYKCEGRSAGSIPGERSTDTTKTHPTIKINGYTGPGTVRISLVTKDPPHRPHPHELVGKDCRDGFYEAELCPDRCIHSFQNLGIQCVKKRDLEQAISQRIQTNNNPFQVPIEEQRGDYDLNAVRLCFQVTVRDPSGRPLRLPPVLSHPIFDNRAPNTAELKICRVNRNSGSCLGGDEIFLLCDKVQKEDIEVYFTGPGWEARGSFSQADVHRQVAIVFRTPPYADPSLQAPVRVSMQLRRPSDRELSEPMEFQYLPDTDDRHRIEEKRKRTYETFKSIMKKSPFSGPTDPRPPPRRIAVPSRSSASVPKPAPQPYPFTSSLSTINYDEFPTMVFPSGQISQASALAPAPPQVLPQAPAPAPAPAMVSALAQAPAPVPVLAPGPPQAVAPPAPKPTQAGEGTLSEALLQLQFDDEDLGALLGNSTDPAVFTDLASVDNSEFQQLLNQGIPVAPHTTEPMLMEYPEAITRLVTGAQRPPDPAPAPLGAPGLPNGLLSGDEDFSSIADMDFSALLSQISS
Sequence of NACHT, LRR and PYD domains-containing protein 3 (Homo sapiens) (Q96P20 whole entry, the tested form may be a part): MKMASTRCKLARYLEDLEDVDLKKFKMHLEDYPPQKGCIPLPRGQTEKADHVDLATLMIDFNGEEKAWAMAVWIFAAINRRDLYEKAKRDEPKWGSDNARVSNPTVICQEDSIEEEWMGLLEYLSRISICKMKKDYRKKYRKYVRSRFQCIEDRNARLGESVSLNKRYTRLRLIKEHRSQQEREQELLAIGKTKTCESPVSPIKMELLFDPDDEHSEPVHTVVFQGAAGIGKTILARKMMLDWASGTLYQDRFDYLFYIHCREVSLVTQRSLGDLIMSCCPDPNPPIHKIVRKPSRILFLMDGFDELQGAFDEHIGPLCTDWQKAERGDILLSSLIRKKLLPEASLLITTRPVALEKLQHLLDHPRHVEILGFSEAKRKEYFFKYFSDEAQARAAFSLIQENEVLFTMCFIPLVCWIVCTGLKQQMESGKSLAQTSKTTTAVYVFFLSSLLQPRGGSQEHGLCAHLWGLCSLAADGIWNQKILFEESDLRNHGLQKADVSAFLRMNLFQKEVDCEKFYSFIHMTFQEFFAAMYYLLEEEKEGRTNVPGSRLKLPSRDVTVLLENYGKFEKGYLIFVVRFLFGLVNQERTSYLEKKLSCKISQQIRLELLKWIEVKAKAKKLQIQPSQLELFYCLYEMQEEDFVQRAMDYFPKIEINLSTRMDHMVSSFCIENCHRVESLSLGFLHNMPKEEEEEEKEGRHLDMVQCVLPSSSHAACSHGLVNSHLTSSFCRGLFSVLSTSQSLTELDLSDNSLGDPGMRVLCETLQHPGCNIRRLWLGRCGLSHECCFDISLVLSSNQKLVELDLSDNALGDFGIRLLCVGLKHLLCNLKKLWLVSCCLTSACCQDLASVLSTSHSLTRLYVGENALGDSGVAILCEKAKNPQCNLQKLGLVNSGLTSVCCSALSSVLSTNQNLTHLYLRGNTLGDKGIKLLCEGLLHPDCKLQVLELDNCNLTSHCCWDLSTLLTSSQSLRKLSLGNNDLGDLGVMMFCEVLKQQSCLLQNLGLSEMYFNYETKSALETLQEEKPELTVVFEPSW

Activity [1]: inactive
Activity [3]: inactive
SMILES: CCCCCCCCCCCCCC(=O)N[C@H]1[C@@H](OP(=O)(O)O)O[C@H](COP(=O)(O)O)[C@@H](OC(=O)CCCCCCCCCCCCC)[C@@H]1OC(=O)CCCCCCCCCCCCC
Activity (HEK-Blue hTLR4 [2]): inactive

Activity [1]: inactive
Activity [4]: Active
Activity [6]: Active
Activity [8]: Active
Ka [11]: 9.15 10^2/Ms
Rmax [14]: 29.1 RU
Activity [15]: Active
Activity [18]: inactive
Kdiss [20]: 5.19 10^-4/s
Activity [23]: Active
Activity [24]: inactive
Activity [26]: Active
Activity [27]: Dose-Dependent Effect
Activity [29]: Active
SMILES: CCCCCCCCCCCC(=O)N[C@H]1[C@@H](OP(=O)([O-])[O-])O[C@H](CO)[C@@H](OC(=O)CCCCCCCCCCC)[C@@H]1OC(=O)CCCCCCCCCCC.[Na+].[Na+]
Activity [5]: Non-Toxic
Activity (Macrophage [7]): Active
Activity (Macrophage [9]): Active
Activity (Macrophage [10]): Active
fold change (FC) (Macrophage [12]): 20
Activity (HEK-Blue hTLR4 [13]): Dose-Dependent Effect
Activity (Mus musculus [16]): Active
Activity [17]: Non-Toxic
inhibition (Macrophage [19]): Dose-Dependent Effect
Activity (Macrophage [21]): Active
Activity (Mus musculus [22]): Active
Activity (Macrophage [25]): Active
Activity [28]: Non-Toxic
Activity (Macrophage [30]): Active
